Results published in ChEMBL document CHEMBL2016522, “Discovery and Hit-to-Lead Optimization of Non-ATP Competitive MK2 (MAPKAPK2) Inhibitors” (ACS Med Chem Lett, 2011).

How the values were obtained:
THP-1 [1] = assay: Antiinflammatory activity in human THP1 cells assessed as inhibition of LPS-induced IL6 production incubated for 30 mins prior to LPS-challenge measured after 18 hrs by immunoabsorbent-based electrochemical luminescence assay; assay type: functional, cell-based
Summary of the method: (§1)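 Human THP1 acute monocytic leukemia cells are treated with a range of compound concentrations and stimulated with LPS. Secreted TNFα or IL6 is then measured. Each data point is the average, with standard error, of duplicate samples.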

SW1353 = assay: Inhibition of IL1beta-stimulated MMP13 secretion in human SW1353 cells incubated for 30 mins prior to IL1beta-stimulation measured after 24 hrs by ELISA; assay type: functional, cell-based
Summary of the method: (§2)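 Cells are treated with a range of compound concentrations, then stimulated with IL1-β, and secreted MMP-13 is measured. Two cell systems are used: the SW1353 line and human primary chondrocytes derived from osteoarthritis tissue. Each data point is the average, with standard error, of duplicate samples.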

Cytochrome P450 3A4 [2] = molecular target: T1, Cytochrome P450 3A4 (Homo sapiens, UniProt P08684); assay: Inhibition of CYP3A4 in human liver microsomes co-incubated with testosterone; assay type: ADME, Microsome
Summary of the method: (§3)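 Tested against a panel of cytochrome P450 enzymes at compound concentrations up to 30 μM.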

Cytochrome P450 2D6 [3] = molecular target: T2, Cytochrome P450 2D6 (Homo sapiens, UniProt P10635); assay: Inhibition of CYP2D6 in human liver microsomes using dextromethorphan as substrate incubated for 30 mins prior to substrate addition; assay type: ADME, Microsome; summary of the method: as §3
Cytochrome P450 2C9 [4] = molecular target: T3, Cytochrome P450 2C9 (Homo sapiens, UniProt P11712); assay: Inhibition of CYP2C9 in human liver microsomes using tolbutamide as substrate incubated for 30 mins prior to substrate addition; assay type: ADME, Microsome; summary of the method: as §3
[5] = Cytotoxicity against human SW1353 cells after 30 mins by ATP-dependent luciferase luminescence assay; assay type: cell-based
Cytochrome P450 2D6 [6] = molecular target: T2, Cytochrome P450 2D6; assay: Inhibition of CYP2D6 in human liver microsomes co-incubated with dextromethorphan; assay type: ADME, Microsome; summary of the method: as §3
Cytochrome P450 2C9 [7] = molecular target: T3, Cytochrome P450 2C9; assay: Inhibition of CYP2C9 in human liver microsomes co-incubated with tolbutamide; assay type: ADME, Microsome; summary of the method: as §3
THP-1 [8] = assay: Antiinflammatory activity in human THP1 cells assessed as inhibition of LPS-induced TNFalpha production incubated for 30 mins prior to LPS-challenge measured after 3 hrs by ELISA; assay type: functional, cell-based; summary of the method: as §1
[9] = (§4) Inhibition of IL1beta-stimulated MMP13 secretion in human primary chondrocytes incubated for 30 mins prior to IL1beta-stimulation measured after 24 hrs by ELISA; assay type: functional, cell-based; summary of the method: as §2
Cytochrome P450 3A4 [10] = molecular target: T1, Cytochrome P450 3A4; assay: Inhibition of CYP3A4 in human liver microsomes using testosterone as substrate incubated for 30 mins prior to substrate addition; assay type: ADME, Microsome; summary of the method: as §3
Homo sapiens = species on record: Homo sapiens; assay: as §4; assay type: functional, cell-based; summary of the method: as §2
[11] = molecular target: Casein kinase I isoform gamma-3 (Homo sapiens) (UniProt Q9Y6M4); assay: Inhibition of human CK1gamma3 at 10 uM
[12] = molecular target: T4, MAP kinase-activated protein kinase 2 (Homo sapiens, UniProt P49137); assay: Inhibition of MK2-mediated HSP27 phosphorylation in IL-1beta stimulated human SW1353 cells incubated for 30 mins prior to IL-1beta-stimulation measured after 27 mins by ELISA; assay type: cell-based
[13] = molecular target: T4, MAP kinase-activated protein kinase 2; assay: Inhibition of MK2 using Acam peptide as substrate incubated for 30 mins prior to substrate addition measured after 10 mins using 100 uM ATP by DELFIA assay
[14] = AUC (0 to 6 hrs) in rat at 10 mg/kg, po; assay type: ADME, organism-based; parameters: time < 6 hr, dose 10 mg/kg, route oral; conditions: plasma
Summary of the method: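 Single oral dose of 10 mg/kg in rats. Plasma exposure is reported as AUC in nM h.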

[15] = molecular target: Insulin-like growth factor 1 receptor (Homo sapiens, UniProt P08069); assay: Inhibition of human IGF1R
[16] = molecular target: Calcium/calmodulin-dependent protein kinase type IV (Homo sapiens, UniProt Q16566); assay: Inhibition of human CAMK4
[17] = molecular target: T4, MAP kinase-activated protein kinase 2; assay: Inhibition of MK2 using Acam peptide as substrate incubated for 30 mins prior to substrate addition measured after 10 mins using 2 uM ATP by DELFIA assay
[18] = molecular target: Tyrosine-protein kinase Lck (Homo sapiens, UniProt P06239); assay: Inhibition of human LCK
[19] = molecular target: RAC-alpha serine/threonine-protein kinase (Homo sapiens, UniProt P31749); assay: Inhibition of human AKT1
[20] = Solubility of the compound; assay type: physicochemical
[21] = molecular target: Serine/threonine-protein kinase 3 (Homo sapiens, UniProt Q13188); assay: Inhibition of human MST2
[22] = molecular target: Hepatocyte growth factor receptor (Homo sapiens, UniProt P08581); assay: Inhibition of human MET
[23] = molecular target: Inhibitor of nuclear factor kappa-B kinase subunit beta (Homo sapiens, UniProt O14920); assay: Inhibition of human IKKB
[24] = molecular target: Rho-associated protein kinase 2 (Homo sapiens, UniProt O75116); assay: Inhibition of human ROCK2
[25] = molecular target: Serine/threonine-protein kinase Chk1 (Homo sapiens, UniProt O14757); assay: Inhibition of human CHK1
[26] = molecular target: Testis-specific serine/threonine-protein kinase 2 (Homo sapiens, UniProt Q96PF2); assay: Inhibition of human TSSK2
[27] = molecular target: Casein kinase I isoform delta (Homo sapiens, UniProt P48730); assay: Inhibition of human CSNK1D
[28] = molecular target: Interleukin-1 receptor-associated kinase 4 (Homo sapiens, UniProt Q9NWZ3); assay: Inhibition of human IRAK4

T4 sequence (P49137 whole entry): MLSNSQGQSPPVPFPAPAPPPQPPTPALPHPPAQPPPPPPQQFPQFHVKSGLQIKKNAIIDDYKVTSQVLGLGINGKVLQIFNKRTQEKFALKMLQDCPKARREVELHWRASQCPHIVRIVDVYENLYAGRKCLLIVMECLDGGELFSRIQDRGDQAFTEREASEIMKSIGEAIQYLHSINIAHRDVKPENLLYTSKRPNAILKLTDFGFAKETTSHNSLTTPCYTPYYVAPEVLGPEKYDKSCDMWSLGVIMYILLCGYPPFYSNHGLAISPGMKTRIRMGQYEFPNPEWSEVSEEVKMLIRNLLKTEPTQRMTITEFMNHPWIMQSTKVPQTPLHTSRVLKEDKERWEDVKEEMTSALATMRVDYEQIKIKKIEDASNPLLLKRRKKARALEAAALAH
T2 sequence (P10635 whole entry): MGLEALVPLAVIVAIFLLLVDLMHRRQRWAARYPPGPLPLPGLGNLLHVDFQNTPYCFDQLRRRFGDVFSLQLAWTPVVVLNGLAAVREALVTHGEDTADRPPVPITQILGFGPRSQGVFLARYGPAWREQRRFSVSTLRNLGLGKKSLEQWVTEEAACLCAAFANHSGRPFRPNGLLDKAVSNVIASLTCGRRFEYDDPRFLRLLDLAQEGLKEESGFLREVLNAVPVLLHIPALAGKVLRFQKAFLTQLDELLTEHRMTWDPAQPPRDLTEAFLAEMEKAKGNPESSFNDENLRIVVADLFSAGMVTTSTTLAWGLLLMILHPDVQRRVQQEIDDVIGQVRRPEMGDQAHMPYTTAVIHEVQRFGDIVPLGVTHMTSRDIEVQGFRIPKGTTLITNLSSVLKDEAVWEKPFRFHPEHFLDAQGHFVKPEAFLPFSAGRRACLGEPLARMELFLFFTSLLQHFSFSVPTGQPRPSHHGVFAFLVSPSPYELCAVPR
T1 sequence (P08684 whole entry): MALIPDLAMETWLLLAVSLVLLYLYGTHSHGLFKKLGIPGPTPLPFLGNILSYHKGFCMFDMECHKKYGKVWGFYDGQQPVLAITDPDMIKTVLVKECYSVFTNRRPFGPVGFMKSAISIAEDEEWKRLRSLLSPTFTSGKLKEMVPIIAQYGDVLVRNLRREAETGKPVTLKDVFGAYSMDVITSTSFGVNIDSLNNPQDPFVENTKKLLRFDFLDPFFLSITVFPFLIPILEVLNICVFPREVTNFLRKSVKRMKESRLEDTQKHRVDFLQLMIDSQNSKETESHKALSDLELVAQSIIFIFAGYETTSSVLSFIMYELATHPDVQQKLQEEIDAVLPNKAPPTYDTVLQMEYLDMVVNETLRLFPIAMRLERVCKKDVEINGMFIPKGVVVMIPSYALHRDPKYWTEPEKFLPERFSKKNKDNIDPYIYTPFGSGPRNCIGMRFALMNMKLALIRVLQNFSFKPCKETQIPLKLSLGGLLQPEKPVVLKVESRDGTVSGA
T3 sequence (P11712 whole entry): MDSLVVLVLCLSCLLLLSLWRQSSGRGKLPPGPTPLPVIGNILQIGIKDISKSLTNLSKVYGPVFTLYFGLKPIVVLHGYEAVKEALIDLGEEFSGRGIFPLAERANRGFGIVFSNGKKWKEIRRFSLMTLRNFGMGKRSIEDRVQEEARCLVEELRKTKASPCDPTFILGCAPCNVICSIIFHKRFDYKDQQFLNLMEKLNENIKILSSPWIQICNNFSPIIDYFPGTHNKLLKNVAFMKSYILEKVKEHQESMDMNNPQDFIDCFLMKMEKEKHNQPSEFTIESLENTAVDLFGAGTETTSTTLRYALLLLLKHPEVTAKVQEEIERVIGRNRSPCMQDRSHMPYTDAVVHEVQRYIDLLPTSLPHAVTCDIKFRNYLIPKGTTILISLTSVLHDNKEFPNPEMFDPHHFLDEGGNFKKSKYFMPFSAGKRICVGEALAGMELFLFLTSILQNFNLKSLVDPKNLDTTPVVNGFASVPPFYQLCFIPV
Sequence of Casein kinase I isoform gamma-3 (Homo sapiens) (Q9Y6M4 whole entry, looked up, canonical isoform): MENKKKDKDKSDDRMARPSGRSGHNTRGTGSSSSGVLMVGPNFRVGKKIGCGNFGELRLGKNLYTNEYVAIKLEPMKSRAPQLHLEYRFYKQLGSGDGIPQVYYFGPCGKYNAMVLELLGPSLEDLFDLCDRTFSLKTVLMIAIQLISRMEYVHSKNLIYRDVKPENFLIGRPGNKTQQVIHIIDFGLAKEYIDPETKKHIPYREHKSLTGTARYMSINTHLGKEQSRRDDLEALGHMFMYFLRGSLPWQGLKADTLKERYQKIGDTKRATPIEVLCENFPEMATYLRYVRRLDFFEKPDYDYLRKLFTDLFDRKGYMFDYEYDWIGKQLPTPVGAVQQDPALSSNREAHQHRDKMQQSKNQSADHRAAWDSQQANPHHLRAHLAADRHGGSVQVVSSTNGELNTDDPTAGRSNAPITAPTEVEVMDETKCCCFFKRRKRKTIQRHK
Sequence of Calcium/calmodulin-dependent protein kinase type IV (Q16566 whole entry): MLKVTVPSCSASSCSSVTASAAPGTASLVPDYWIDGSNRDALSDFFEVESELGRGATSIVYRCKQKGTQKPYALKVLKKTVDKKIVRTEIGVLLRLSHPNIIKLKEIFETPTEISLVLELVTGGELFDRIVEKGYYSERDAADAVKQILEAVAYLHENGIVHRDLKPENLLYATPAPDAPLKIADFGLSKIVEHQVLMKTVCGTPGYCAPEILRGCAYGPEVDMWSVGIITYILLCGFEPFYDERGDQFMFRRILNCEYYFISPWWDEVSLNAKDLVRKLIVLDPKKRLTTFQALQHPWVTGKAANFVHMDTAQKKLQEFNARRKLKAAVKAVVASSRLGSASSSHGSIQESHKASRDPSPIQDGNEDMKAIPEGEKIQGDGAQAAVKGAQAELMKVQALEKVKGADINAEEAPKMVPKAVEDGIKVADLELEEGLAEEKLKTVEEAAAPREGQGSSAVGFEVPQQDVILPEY
Sequence of Serine/threonine-protein kinase 3 (Q13188 whole entry): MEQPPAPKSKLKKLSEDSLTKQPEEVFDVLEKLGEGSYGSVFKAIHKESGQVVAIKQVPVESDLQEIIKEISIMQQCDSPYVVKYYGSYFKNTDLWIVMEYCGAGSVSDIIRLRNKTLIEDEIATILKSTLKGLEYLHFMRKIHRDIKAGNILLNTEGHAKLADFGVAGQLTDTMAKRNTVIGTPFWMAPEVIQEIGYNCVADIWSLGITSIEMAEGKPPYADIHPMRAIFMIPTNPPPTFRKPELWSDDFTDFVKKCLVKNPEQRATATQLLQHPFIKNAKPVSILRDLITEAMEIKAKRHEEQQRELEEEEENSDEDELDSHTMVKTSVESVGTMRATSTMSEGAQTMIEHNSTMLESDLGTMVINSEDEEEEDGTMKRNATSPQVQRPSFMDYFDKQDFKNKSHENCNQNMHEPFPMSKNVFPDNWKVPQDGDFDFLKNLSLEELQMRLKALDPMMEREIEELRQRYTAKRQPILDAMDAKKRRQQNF
Sequence of Rho-associated protein kinase 2 (O75116 whole entry): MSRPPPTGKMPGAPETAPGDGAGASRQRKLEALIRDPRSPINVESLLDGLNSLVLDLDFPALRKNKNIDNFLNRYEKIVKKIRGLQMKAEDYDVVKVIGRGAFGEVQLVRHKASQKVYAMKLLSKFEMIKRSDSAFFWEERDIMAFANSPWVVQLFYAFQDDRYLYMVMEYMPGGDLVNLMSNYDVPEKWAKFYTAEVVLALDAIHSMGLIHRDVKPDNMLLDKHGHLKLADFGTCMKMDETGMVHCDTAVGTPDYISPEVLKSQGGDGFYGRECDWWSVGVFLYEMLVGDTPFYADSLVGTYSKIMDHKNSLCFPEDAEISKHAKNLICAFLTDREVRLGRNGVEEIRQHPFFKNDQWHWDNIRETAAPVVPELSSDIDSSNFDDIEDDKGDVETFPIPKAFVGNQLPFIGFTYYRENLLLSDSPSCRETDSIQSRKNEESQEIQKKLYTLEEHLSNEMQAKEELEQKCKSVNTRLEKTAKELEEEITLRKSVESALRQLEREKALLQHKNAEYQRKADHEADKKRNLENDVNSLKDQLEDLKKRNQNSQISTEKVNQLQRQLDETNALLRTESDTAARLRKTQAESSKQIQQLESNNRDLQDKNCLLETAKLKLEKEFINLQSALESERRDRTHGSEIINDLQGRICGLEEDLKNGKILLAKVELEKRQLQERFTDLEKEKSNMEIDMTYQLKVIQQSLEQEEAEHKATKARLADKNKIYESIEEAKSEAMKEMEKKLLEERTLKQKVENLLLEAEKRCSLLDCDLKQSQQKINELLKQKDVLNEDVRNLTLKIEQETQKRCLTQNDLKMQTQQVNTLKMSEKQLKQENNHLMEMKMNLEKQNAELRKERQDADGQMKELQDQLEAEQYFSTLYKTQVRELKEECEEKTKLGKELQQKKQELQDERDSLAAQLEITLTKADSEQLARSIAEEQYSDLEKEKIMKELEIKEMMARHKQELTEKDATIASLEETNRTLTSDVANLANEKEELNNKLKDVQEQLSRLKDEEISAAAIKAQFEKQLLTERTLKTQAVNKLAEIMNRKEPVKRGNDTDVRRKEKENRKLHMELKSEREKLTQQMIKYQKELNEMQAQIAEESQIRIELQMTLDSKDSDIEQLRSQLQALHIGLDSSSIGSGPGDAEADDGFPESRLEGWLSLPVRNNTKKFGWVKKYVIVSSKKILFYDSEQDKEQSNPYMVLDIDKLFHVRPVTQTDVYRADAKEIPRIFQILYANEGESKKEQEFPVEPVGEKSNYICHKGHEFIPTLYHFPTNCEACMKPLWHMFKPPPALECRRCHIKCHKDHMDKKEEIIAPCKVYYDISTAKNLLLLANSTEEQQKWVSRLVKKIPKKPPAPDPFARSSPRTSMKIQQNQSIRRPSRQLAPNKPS

Row | SMILES | CC50 at 0.5 h [5] [µM] | EC50 [12] [µM] | IC50 [13] [µM] | other results
1 | O=C(c1ccc(-c2ccc(Cl)cc2)o1)N(Cc1ccccn1)c1ccc(N2CCNCC2)cc1 [listing 1 of 2 here] | > 20 | – | – | IC50 (THP-1 [1]): 5.2 µM; IC50 (SW1353): 5.7 µM; IC50 (Cytochrome P450 3A4 [2]): > 20 µM; IC50 (Cytochrome P450 2D6 [3]): > 20 µM; IC50 (Cytochrome P450 2C9 [4]): > 30 µM; IC50 (Cytochrome P450 2D6 [6]): > 20 µM; IC50 (Cytochrome P450 2C9 [7]): > 20 µM; IC50 (THP-1 [8]): 4.4 µM; IC50 [9]: 2.2 µM; IC50 (Cytochrome P450 3A4 [10]): > 20 µM
2 | CCCN(C(=O)c1ccc(-c2ccc(Cl)cc2)o1)c1ccc(N2CCNCC2)cc1 | > 20 | – | – | –
3 | O=C(c1ccc(-c2ccc(Cl)cc2)o1)N(Cc1ccccn1)c1ccc(N2CCNCC2)cc1 [listing 2 of 2 here] | – | – | – | inhibition (THP-1 [1]): Dose-dependent effect; inhibition (SW1353): Dose-dependent effect; inhibition (THP-1 [8]): Dose-dependent effect; inhibition (Homo sapiens): Dose-dependent effect; inhibition [11]: > 50%
4 | CC(C)N(C(=O)c1ccc(-c2ccc(Cl)cc2)o1)c1ccc(N2CCNCC2)cc1 | > 20 | 2.7 | 1.2 | –
5 | CN(C(=O)c1ccc(-c2ccc(Cl)cc2)o1)c1ccc(N2CCNCC2)cc1 | > 20 | – | – | –
6 | O=C(Nc1ccc(N2CCNCC2)cc1)c1csc(-c2ccc(Cl)cc2)n1 | 0.9 | 0.9 | 9.5 | –
7 | O=C(Nc1ccc(N2CCNCC2)cc1)c1ccc(-c2ccc(Cl)cc2)s1 | 8 | 5 | 9 | –
8 | Cc1cc(Cl)ccc1-c1ccc(C(=O)Nc2ccc(N3CCNCC3)cc2)o1 | 8.8 | 1.4 | 5.9 | –
9 | O=C(Nc1ccc(N2CCNCC2)cc1)c1cc(-c2ccc(Cl)cc2)on1 | 1 | 1.9 | 7.5 | –
10 | COc1ccc(-c2ccc(C(=O)Nc3ccc(N4CCNCC4)cc3)o2)cc1 | – | 8 | 22 | –
11 | O=C(Nc1ccc(N2CCNCC2)c(F)c1)c1ccc(-c2ccc(Cl)cc2)o1 | 16 | > 3.4 | 6.7 | –
12 | O=C(Nc1ccc(N2CCNCC2=O)cc1)c1ccc(-c2ccc(Cl)cc2)o1 | – | – | 15 | –
13 | O=C(Nc1ccc(N2CCC(O)CC2)cc1)c1ccc(-c2ccc(Cl)cc2)o1 | – | – | > 20 | –
14 | O=C(Nc1ccc(N2CCNCC2)cc1)c1ccc(-c2ccc(Cl)s2)o1 | > 20 | > 8 | 6.9 | –
15 | O=C(Nc1ccc(N2CCNCC2)cc1)c1cccc(-c2ccc(Cl)cc2)n1 | > 10 | 3.9 | 11 | –
16 | Cl.O=C(c1ccc(-c2ccc(Cl)cc2)o1)N(Cc1ccccn1)c1ccc(N2CCNCC2)cc1 | – | – | – | AUC(0-t) at 6 h [14]: 2.3 µM·h
17 | CCCCN(C(=O)c1ccc(-c2ccc(Cl)cc2)o1)c1ccc(N2CCNCC2)cc1 | 19 | – | – | –
18 | O=C(Nc1ccc(N2CCNCC2)cc1C(F)(F)F)c1ccc(-c2ccc(Cl)cc2)o1 | 18 | > 8 | > 20 | –
19 | O=C(Nc1ccc(N2CCNCC2)cc1)c1ccc(-c2ccc(C(F)(F)F)cc2)o1 | > 15 | > 7.7 | 20 | –
20 | O=C(Nc1ccc(C2=CCNCC2)cc1)c1ccc(-c2ccc(Cl)cc2)o1 | 6.5 | 1.3 | 2.1 | –
21 | O=C(Nc1ccc(N2CCNCC2)cc1)c1ccc(-c2ccccc2Cl)o1 | 15 | > 8 | 8 | –
22 | O=C(Nc1ccc(N2CCNCC2)cc1)c1ccc(-c2ccc(Cl)cc2)o1 | > 10 | 2 | 5.5 | IC50 [15]: > 30 µM; IC50 [16]: > 30 µM; IC50 [17]: 5 µM; IC50 [18]: > 30 µM; IC50 [19]: > 30 µM; solubility [20]: > 20 µM; IC50 [21]: > 30 µM; IC50 [22]: > 30 µM; IC50 [23]: > 30 µM; IC50 [24]: > 30 µM; IC50 [25]: > 30 µM; IC50 [26]: > 30 µM; IC50 [27]: > 30 µM; IC50 [28]: 7.5 µM
23 | CN1CCN(c2ccc(NC(=O)c3ccc(-c4ccc(Cl)cc4)o3)cc2)CC1 | – | 20 | 6 | –
24 | O=C(Nc1ccc(N2CCNCC2)cc1)c1ccc(-c2ccc(Cl)cc2Cl)o1 | 8.1 | 1.6 | 7.6 | –
25 | O=C(Nc1ccc(N2CCNCC2)cc1)c1ccc(-c2cccc(Cl)c2)o1 | 13 | > 5 | > 20 | –
26 | O=C(c1ccc(-c2ccc(Cl)cc2)o1)N(Cc1ccncc1)c1ccc(N2CCNCC2)cc1 | > 8 | – | – | –
27 | Cn1ccnc1CN(C(=O)c1ccc(-c2ccc(Cl)cc2)o1)c1ccc(N2CCNCC2)cc1 | > 20 | – | – | –
28 | CCN(C(=O)c1ccc(-c2ccc(Cl)cc2)o1)c1ccc(N2CCNCC2)cc1 | > 8 | – | – | –
